Experimental data gathered from unrelated publications.
Protocols differ between the studies behind these lines.
Target: Platelet-derived growth factor receptor alpha (PDGFRA, Homo sapiens, UniProt P16234)

O=C(NCC1CCOCC1)c1n[nH]cc1NC(=O)c1c(F)cccc1F  remaining binding (binding; competition with immobilised ligand; 1 µM): 84%
N#Cc1ccccc1CSc1nnc2c(n1)[nH]c1ccccc12  remaining binding (binding; competition with immobilised ligand; 10 µM): 94%
CS(=O)(=O)c1cc(C2(NC(=O)c3cncc4c3cnn4-c3ccc(F)cc3)CC2)ccn1  remaining binding (cell-free assay; competition with immobilised ligand; 1 µM): 90%
C[C@@H]1CN(c2ccc3ncc(-c4ccc5[nH]nc(C6CC6)c5c4)n3n2)C[C@H](C)O1  remaining binding (binding; competition with immobilised ligand; 0.5 µM): 76%
CCOCCn1cc(C(=O)Nc2ccc(-n3nc(-c4cccnc4)cc3C(F)(F)F)cn2)ccc1=O  remaining binding (cell-free assay; competition with immobilised ligand; 1 µM): 68%
COc1cnc(Nc2cccc(S(N)(=O)=O)c2)nc1N1CCN(c2ccccc2)C(=O)C1  remaining binding (binding; competition with immobilised ligand; 1 µM): 82%
CN(C)c1ncc(F)c(-c2cnn3ncccc23)n1  remaining binding (binding; 1 µM): 67%
COc1ccc2c(c1)O[C@@H](c1ccc(OC)c(OC)c1)C[C@H]2NC(=O)C1(c2ccc3c(c2)OC(F)(F)O3)CC1  remaining binding (cell-free assay; competition with immobilised ligand; 1 µM): 78%
O=C(c1ccc(Nc2ncc(Cl)c(-c3ccc(Cl)s3)n2)cc1)N1CCC(N2CCCC2)CC1  remaining binding (binding; competition with immobilised ligand; 1 µM): 3.4%
CN(C)c1nccc(-c2cnn3ncccc23)n1  remaining binding (binding; 1 µM): 100%
Cc1cnc(Nc2ccc(C(=O)N3CCC(N4CCCC4)CC3)cc2)nc1-c1cc2ccccc2s1  remaining binding (binding; competition with immobilised ligand; 1 µM): 14%
N[C@H]1CCN(c2nccc(-c3cnn4ncccc34)n2)C1  remaining binding (binding; 1 µM): 90%
COc1ccc2c(O[C@@H]3C[C@H]4C(=O)N[C@]5(C(=O)O)CC5/C=C\CCCCC[C@H](NC(=O)OC5CCCC5)C(=O)N4C3)cc(-c3csc(NC(=O)C(C)C)n3)nc2c1C (stereo partly shown)  remaining binding (cell-free assay; competition with immobilised ligand; 1 µM): 84%
O=C(c1ccc(Nc2ncc(Cl)c(-c3cc4ccccc4s3)n2)cc1)N1CCC(N2CCCC2)CC1  remaining binding (binding; competition with immobilised ligand; 1 µM): 35%
c1cncc(-c2cccc(Nc3nccc(NC4CCCCC4)n3)c2)c1  remaining binding (binding; competition with immobilised ligand; 10 µM): 11%
CN(CCCC(F)(F)F)c1nccc(-c2cnn3ncccc23)n1  remaining binding (binding; 1 µM): 100%
CNCc1ccccc1-c1csc([C@H](C)Nc2nc(C)nc3cc(OC)c(OC)cc23)c1  remaining binding (cell-free assay; competition with immobilised ligand; 1 µM): 92%
CC(C)(C)c1ccc(-c2nc(CBr)nn2-c2cccc(O)c2)cc1  remaining binding (cell-free assay; competition with immobilised ligand; 10 µM): 83%
Cn1cc(Cl)c2c(Oc3c(F)cc(Nc4cc(Cl)nc(N)n4)cc3F)ccnc21  remaining binding (cell-free assay; competition with immobilised ligand; 0.1 µM): 98%
CC1CCCN1c1nccc(-c2cnn3ncccc23)n1 (stereo not shown)  remaining binding (binding; 1 µM): 94%
FC(F)(F)Oc1cccc(-c2cnc3ccc(-c4ccncc4)nn23)c1  remaining binding (cell-free assay; competition with immobilised ligand; 5 µM): 22%
C[C@H]1CCN(c2nccc(-c3cnn4ncccc34)n2)C1  remaining binding (binding; 1 µM): 83%
C[C@H](c1cccc(C#N)c1)n1cc(Cl)cc(C(N)=O)c1=N  remaining binding (cell-free assay; competition with immobilised ligand; 1 µM): 94%
F[C@@H]1CCN(c2nccc(-c3cnn4ncccc34)n2)C1  remaining binding (binding; 1 µM): 100%
Nc1ncc2c(n1)-c1c([nH]c3ccc(C#CC4CC4)cc13)CCCC2  remaining binding (binding; competition with immobilised ligand; 1 µM): 76%
